Results of several laboratories.
Lines come from different studies, so protocols differ. pIC50: −log10 of the molar value.
Cell line: SW-620

SMILES | read-out | method | tested at | time | notes | quantity | result
COc1ccc(C(=O)/C=C/c2ccccc2Br)cc1S(N)(=O)=O | cell growth or viability | SRB | 10 µM |  |  | inhibition | 146%
O=C(/C=C/c1ccc2c(=O)n(Cc3ccccc3)cnc2c1)NO | cell growth or viability | SRB |  | 48 h |  | pIC50 | 5.95
CC(C)C[C@H](NC(=O)[C@H](Cc1ccccc1)NC(=O)c1cnccn1)B(O)O | cell growth or viability | ATP luminescence |  |  |  | pIC50 | 8.05
COc1ccc(C(=O)/C=C/c2c(F)cccc2Cl)cc1S(N)(=O)=O | cell growth or viability | SRB |  | 48 h |  | GI50 | 3600 nM
O=C(/C=C/c1ccc2c(=O)n(Cc3ccccc3F)cnc2c1)NO | cell growth or viability | SRB |  | 48 h |  | pIC50 | 5.75
Cc1cc(C)n(C(=S)[S][Au][PH](CCCCCC[PH]([Au][S]C(=S)n2nc(C)cc2C)(c2ccccc2)c2ccccc2)(c2ccccc2)c2ccccc2)n1 | cell growth or viability |  |  |  |  | GI50 | 1260 nM
COc1ccc(C(=O)/C=C/c2ccc3c(c2)OCCO3)cc1S(N)(=O)=O | cell growth or viability | SRB | 10 µM |  |  | inhibition | 68%
CC(C)n1c(/C=C/C(O)CC(O)CC(=O)O)c(-c2ccc(F)cc2)c2ccccc21 (stereo not shown) | cell growth or viability | SRB |  | 72 h |  | IC50 | 0.49 µg/mL
O=C(/C=C/c1ccc2c(=O)n(Cc3ccc(F)cc3)cnc2c1)NO | cell growth or viability | SRB |  | 48 h |  | pIC50 | 5.99
O=C(O)C[C@H](O)C[C@H](O)/C=C/c1c(C2CC2)nc2ccccc2c1-c1ccc(F)cc1 | cell growth or viability | SRB |  | 72 h |  | IC50 | 0.54 µg/mL
O=C(/C=C/c1ccc2c(=O)n(Cc3ccc(Cl)cc3)cnc2c1)NO | cell growth or viability | SRB |  | 48 h |  | pIC50 | 6.17
Cn1cc(-c2ccc(-c3cncc(Cl)c3N3CCC4(CCNC4=O)CC3)cc2)cn1 | colony formation |  |  | 14 days | 3D culture | GI50 | 140 nM
COc1ccc(C(=O)/C=C/c2cccc(Cl)c2Cl)cc1S(N)(=O)=O | cell growth or viability | SRB |  | 48 h |  | GI50 | 1600 nM
CC(=O)Nc1cccc(-n2c(=O)n(C3CC3)c(=O)c3c(Nc4ccc(I)cc4F)n(C)c(=O)c(C)c32)c1 | cell growth or viability | resazurin | 780 pM | 72 h |  | viability | 71.7%
O=C(/C=C/c1ccc2c(=O)n(CCCl)cnc2c1)NO | cell growth or viability | SRB |  | 48 h |  | pIC50 | 5.25
COc1ccc(C(=O)/C=C/c2ccc3ccccc3c2)cc1S(N)(=O)=O | cell growth or viability | SRB |  | 48 h |  | GI50 | 1800 nM
